The structures appear in SMILES notation. Calls of active or inactive are those of the source. The rule behind the calls is not given here. Where only a bound is given, the exact number is not on record here.

In the first assay the test system is A549. In words: Antiproliferative activity against human A549 cells assessed as reduction in cell viability after 72 hrs by MTT assay. The assay is classed as functional, cell-based. The note with it: A549, 72 h. In short, it runs like this: (§1)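 MTT assay over 72 h, compounds at 64, 16, 4, 1, 0.25, 0.0625 and 0.015625 μM. MTT solution (5 mg/mL) and DMSO added afterwards, 10 min at room temperature, absorbance read at 490 nm. IC50 calculated as the mean ± SD of three independent experiments.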
In the case of `C=C1C(=O)[C@@]23C(=O)OC[C@]4([C@@H](OC(C)=O)CCC(C)(C)[C@H]4C=O)[C@@H]2CC[C@@H]1[C@H]3OC(=O)CCCCC1CCSS1` (some centres not stated), the IC50 stood at 19.9 µM.

Consider `C=C1C(=O)[C@@]23C(=O)OC[C@]4([C@@H](OC(C)=O)CCC(C)(C)[C@H]4C=O)[C@@H]2CC[C@@H]1[C@H]3O`, for which the 50% inhibitory concentration (IC50) came out at 27.4 µM.

For `C=C1C(=O)[C@]23[C@H](OC(=O)CCC(=O)Oc4ccc(-c5cc(=S)ss5)cc4)[C@H]1CC[C@H]2[C@@]12CO[C@]3(O)[C@@H](O)[C@@H]1C(C)(C)CC[C@@H]2OC(C)=O`, the 50% inhibitory concentration (IC50) is 6.34 µM.

For the compound `C=C1C(=O)[C@@]23C(=O)OC[C@]4(C(=O)CCC(C)(C)[C@H]4C=O)[C@@H]2CC[C@@H]1[C@H]3O`, the IC50 was determined as 5.31 µM.

`C=C1C(=O)[C@@]23C(=O)OC[C@]4(C(=O)CCC(C)(C)[C@H]4C=O)[C@@H]2CC[C@@H]1[C@H]3OC(=O)c1ccccc1C(=O)Oc1ccc(-c2cc(=S)ss2)cc1`: the IC50 turned out to be 7.45 µM.

A further assay has as its system SGC-7901. In words: Antiproliferative activity against human SGC7901 cells assessed as reduction in cell viability after 72 hrs by MTT assay. The assay is classed as functional, cell-based. The note with it: SGC-7901, 72 h. In short, it runs like this:
as §1
Consider `C=C1C(=O)[C@@]23C(=O)OC[C@]4([C@@H](OC(C)=O)CCC(C)(C)[C@H]4C=O)[C@@H]2CC[C@@H]1[C@H]3OC(=O)CCCCC1CCSS1` (some centres not stated), for which the IC50 turned out to be 10 µM.

On to `C=C1C(=O)[C@@]23C(=O)OC[C@]4([C@@H](OC(C)=O)CCC(C)(C)[C@H]4C=O)[C@@H]2CC[C@@H]1[C@H]3O`, for which the IC50 turned out to be 49.8 µM.

Consider `C=C1C(=O)[C@]23[C@H](OC(=O)CCC(=O)Oc4ccc(-c5cc(=S)ss5)cc4)[C@H]1CC[C@H]2[C@@]12CO[C@]3(O)[C@@H](O)[C@@H]1C(C)(C)CC[C@@H]2OC(C)=O`, for which the IC50 stood at 5.49 µM.

As for `C=C1C(=O)[C@@]23C(=O)OC[C@]4(C(=O)CCC(C)(C)[C@H]4C=O)[C@@H]2CC[C@@H]1[C@H]3O`, the IC50 was 19.5 µM.

As for `C=C1C(=O)[C@@]23C(=O)OC[C@]4(C(=O)CCC(C)(C)[C@H]4C=O)[C@@H]2CC[C@@H]1[C@H]3OC(=O)c1ccccc1C(=O)Oc1ccc(-c2cc(=S)ss2)cc1`, the concentration for half-maximal inhibition (IC50) turned out to be 5.93 µM.

The next assay relates to K562. As to the kind of experiment: Antiproliferative activity against human K562 cells assessed as reduction in cell viability after 72 hrs by MTT assay. Format: functional, cell-based. The settings on record: K562, 72 h. In short, it runs like this:
as §1
On to `C=C1C(=O)[C@@]23C(=O)OC[C@]4([C@@H](OC(C)=O)CCC(C)(C)[C@H]4C=O)[C@@H]2CC[C@@H]1[C@H]3OC(=O)CCCCC1CCSS1` (some centres not stated), for which the IC50 was determined as 6.75 µM.

Take `C=C1C(=O)[C@@]23C(=O)OC[C@]4([C@@H](OC(C)=O)CCC(C)(C)[C@H]4C=O)[C@@H]2CC[C@@H]1[C@H]3O`: the IC50 was determined as 8.96 µM.

`C=C1C(=O)[C@]23[C@H](OC(=O)CCC(=O)Oc4ccc(-c5cc(=S)ss5)cc4)[C@H]1CC[C@H]2[C@@]12CO[C@]3(O)[C@@H](O)[C@@H]1C(C)(C)CC[C@@H]2OC(C)=O`: the IC50 was determined as 2.54 µM.

In the case of `C=C1C(=O)[C@@]23C(=O)OC[C@]4(C(=O)CCC(C)(C)[C@H]4C=O)[C@@H]2CC[C@@H]1[C@H]3O`, the 50% inhibitory concentration (IC50) was determined as 3.26 µM.

As to `C=C1C(=O)[C@@]23C(=O)OC[C@]4(C(=O)CCC(C)(C)[C@H]4C=O)[C@@H]2CC[C@@H]1[C@H]3OC(=O)c1ccccc1C(=O)Oc1ccc(-c2cc(=S)ss2)cc1`, the IC50 was 4.25 µM.

Another assay has as its system Bel-7402. As to the kind of experiment: Antiproliferative activity against human Bel7402 cells assessed as reduction in cell viability after 72 hrs by MTT assay. The assay is classed as functional, cell-based. The settings on record: Bel-7402, 72 h. In short, it runs like this: as §1
`C=C1C(=O)[C@@]23C(=O)OC[C@]4([C@@H](OC(C)=O)CCC(C)(C)[C@H]4C=O)[C@@H]2CC[C@@H]1[C@H]3OC(=O)CCCCC1CCSS1` (some centres not stated): the concentration for half-maximal inhibition (IC50) is 4.58 µM.

Regarding `C=C1C(=O)[C@@]23C(=O)OC[C@]4([C@@H](OC(C)=O)CCC(C)(C)[C@H]4C=O)[C@@H]2CC[C@@H]1[C@H]3O`, the IC50 was > 50 µM.

For the compound `C=C1C(=O)[C@]23[C@H](OC(=O)CCC(=O)Oc4ccc(-c5cc(=S)ss5)cc4)[C@H]1CC[C@H]2[C@@]12CO[C@]3(O)[C@@H](O)[C@@H]1C(C)(C)CC[C@@H]2OC(C)=O`, the IC50 was found to be 2.87 µM.

On to `C=C1C(=O)[C@@]23C(=O)OC[C@]4(C(=O)CCC(C)(C)[C@H]4C=O)[C@@H]2CC[C@@H]1[C@H]3O`, for which the IC50 was found to be 4.67 µM.

As to `C=C1C(=O)[C@@]23C(=O)OC[C@]4(C(=O)CCC(C)(C)[C@H]4C=O)[C@@H]2CC[C@@H]1[C@H]3OC(=O)c1ccccc1C(=O)Oc1ccc(-c2cc(=S)ss2)cc1`, the half-maximal inhibitory concentration (IC50) worked out at 3.26 µM.

Another assay deals with L02. In words: Cytotoxicity against human L02 cells assessed as reduction in cell viability after 72 hrs by MTT assay. The assay is classed as cell-based. The note with it: L02, 72 h. In short, it runs like this:
as §1
Consider `C=C1C(=O)[C@@]23C(=O)OC[C@]4([C@@H](OC(C)=O)CCC(C)(C)[C@H]4C=O)[C@@H]2CC[C@@H]1[C@H]3OC(=O)CCCCC1CCSS1` (some centres not stated), for which the concentration for half-maximal inhibition (IC50) was 36.5 µM.

For `C=C1C(=O)[C@@]23C(=O)OC[C@]4([C@@H](OC(C)=O)CCC(C)(C)[C@H]4C=O)[C@@H]2CC[C@@H]1[C@H]3O`, the IC50 is > 50 µM.

As to `C=C1C(=O)[C@]23[C@H](OC(=O)CCC(=O)Oc4ccc(-c5cc(=S)ss5)cc4)[C@H]1CC[C@H]2[C@@]12CO[C@]3(O)[C@@H](O)[C@@H]1C(C)(C)CC[C@@H]2OC(C)=O`, the 50% inhibitory concentration (IC50) turned out to be 23.2 µM.

In the case of `C=C1C(=O)[C@@]23C(=O)OC[C@]4(C(=O)CCC(C)(C)[C@H]4C=O)[C@@H]2CC[C@@H]1[C@H]3O`, the IC50 was 29.7 µM.

With `C=C1C(=O)[C@@]23C(=O)OC[C@]4(C(=O)CCC(C)(C)[C@H]4C=O)[C@@H]2CC[C@@H]1[C@H]3OC(=O)c1ccccc1C(=O)Oc1ccc(-c2cc(=S)ss2)cc1`, the half-maximal inhibitory concentration (IC50) came out at 26.2 µM.

Test system in another assay: not listed separately
As to the kind of experiment: Induction of H2S generation in PBS containing Na2S and MB+ cocktail in presence of TCEP/L-cysteine measured at 15 to 20 mins after 20 mins compound incubation by methylene blue dye based UV-Vis spectrophotometric method. Format: functional.
Settings: not given
In short, it runs like this: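 Na2S standards (5–150 μM) in sodium phosphate buffer reacted 20 min at room temperature with methylene blue cocktail (FeCl3/HCl, N,N-dimethyl-1,4-phenylenediamine/HCl, Zn(OAc)2) to build a 670 nm calibration curve. Compounds from 40 mM THF stock added to phosphate buffer with 1 mM TCEP or L-cysteine. Aliquots taken into the cocktail at set times, incubated 20 min, read at 670 nm. Mean of three experiments.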
Consider `C=C1C(=O)[C@@]23C(=O)OC[C@]4([C@@H](OC(C)=O)CCC(C)(C)[C@H]4C=O)[C@@H]2CC[C@@H]1[C@H]3OC(=O)CCCCC1CCSS1` (some centres not stated), for which the outcome was Active.

Turning to `C=C1C(=O)[C@@]23C(=O)OC[C@]4(C(=O)CCC(C)(C)[C@H]4C=O)[C@@H]2CC[C@@H]1[C@H]3OC(=O)c1ccccc1C(=O)Oc1ccc(-c2cc(=S)ss2)cc1`, the outcome was Active.

Another assay relates to PBMC. As to the kind of experiment: Cytotoxicity against human PBMC assessed as reduction in cell viability after 72 hrs by MTT assay. The assay is classed as cell-based.
Settings: not given
In outline: as §1
With `C=C1C(=O)[C@@]23C(=O)OC[C@]4([C@@H](OC(C)=O)CCC(C)(C)[C@H]4C=O)[C@@H]2CC[C@@H]1[C@H]3OC(=O)CCCCC1CCSS1` (some centres not stated), the concentration for half-maximal inhibition (IC50) is > 50 µM.

Turning to `C=C1C(=O)[C@@]23C(=O)OC[C@]4([C@@H](OC(C)=O)CCC(C)(C)[C@H]4C=O)[C@@H]2CC[C@@H]1[C@H]3O`, the half-inhibitory concentration (IC50) was > 50 µM.

With `C=C1C(=O)[C@]23[C@H](OC(=O)CCC(=O)Oc4ccc(-c5cc(=S)ss5)cc4)[C@H]1CC[C@H]2[C@@]12CO[C@]3(O)[C@@H](O)[C@@H]1C(C)(C)CC[C@@H]2OC(C)=O`, the 50% inhibitory concentration (IC50) was determined as 44.1 µM.

On to `C=C1C(=O)[C@@]23C(=O)OC[C@]4(C(=O)CCC(C)(C)[C@H]4C=O)[C@@H]2CC[C@@H]1[C@H]3O`, for which the half-inhibitory concentration (IC50) is > 50 µM.

For `C=C1C(=O)[C@@]23C(=O)OC[C@]4(C(=O)CCC(C)(C)[C@H]4C=O)[C@@H]2CC[C@@H]1[C@H]3OC(=O)c1ccccc1C(=O)Oc1ccc(-c2cc(=S)ss2)cc1`, the IC50 is 31.4 µM.

These data come from ChEMBL document CHEMBL4364267, “Hydrogen sulfide donating ent-kaurane and spirolactone-type 6,7-seco-ent-kaurane derivatives: Design, synthesis and antiproliferative properties” (Eur J Med Chem, 2019).
